The text below walks through data of ChEMBL document CHEMBL1140415, “Synthesis, anti-HIV activity, and metabolic stability of new alkenyldiarylmethane HIV-1 non-nucleoside reverse transcriptase inhibitors” (J Med Chem, 2005).

The structures appear in SMILES notation.

Tested on in one data set: not listed separately
Put plainly: In vitro hydrolytic stability in rat plasma, expressed as t1/2. It is filed as ADME, cell-free.
Conditions: not given
The essentials:
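1,1-Diphenylethylene (2.1–5.1 mg) or benzophenone (2.1 mg) served as internal standard. Hydrolysis of the methyl ester was followed, and t1/2 is given in min ± SD from triplicate tests.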
The compound `COC(=O)CCC/C=C(/c1cc(Cl)c(OC)c(C(=O)OC)c1)c1cc(Cl)ccc1OC` returned a half-life of 46.2 s.

`COC(=O)CCC/C=C(/c1cc(C)c(OC)c(C(=O)OC)c1)c1cc(Cl)ccc1OC` showed a half-life of 58.8 s.

In the case of `COC(=O)CCC/C=C(/c1cc(F)cc(C(F)(F)F)c1)c1cc(C)c(OC)c(C(=O)OC)c1`, the half-life turned out to be 261 s.

Take `COC(=O)CCC/C=C(\c1cccc(C#N)c1)c1cc(Cl)ccc1OC`: the half-life came to 25.2 s.

As to `COC(=O)CCC/C=C(\c1cc(C)c(OC)c(C(=O)OC)c1)c1cc(Cl)ccc1OC`, the half-life was 28.2 s.

In turn, `COC(=O)CCC/C=C(/c1cc(C)c2on(C)c(=O)c2c1)c1cc(Cl)ccc1OC` returned a half-life of 28.8 s.

Regarding `COC(=O)CCC/C=C(\c1cc(F)cc(C(F)(F)F)c1)c1cc(C)c2on(C)c(=O)c2c1`, the half-life was 52.2 s.

Compound `COC(=O)CCC/C=C(\c1cccc(C#N)c1)c1cc(C)c(OC)c(C(=O)OC)c1` returned a half-life of 42.6 s.

Compound `COC(=O)CCC/C=C(\c1cccc(C#N)c1)c1cc(C)c2onc(OC)c2c1` yielded a half-life of 87.6 s.

Compound `COC(=O)c1cc(/C(=C\CCN2CCOC2=O)c2cc(F)cc(C(F)(F)F)c2)cc(C)c1OC` gave a half-life of 563 s.

Another data set deals with Human immunodeficiency virus type 1 reverse transcriptase (Human immunodeficiency virus 1, UniProt Q72547). Put plainly: Inhibition of recombinant HIV-1 reverse transcriptase activity.
Conditions: not given
On to `COC(=O)CCC/C=C(/c1cc(Cl)c(OC)c(C(=O)OC)c1)c1cc(Cl)ccc1OC`, for which the IC50 is over 100 µM.

Consider `COC(=O)CCC/C=C(/c1cc(C)c(OC)c(C(=O)OC)c1)c1cc(Cl)ccc1OC`, for which the half-maximal inhibitory concentration (IC50) was over 100 µM.

With `COC(=O)CCC/C=C(/c1cc(F)cc(C(F)(F)F)c1)c1cc(C)c(OC)c(C(=O)OC)c1`, the half-inhibitory concentration (IC50) was 55.3 µM.

As to `COC(=O)CCC/C=C(\c1cccc(C#N)c1)c1cc(Cl)ccc1OC`, the IC50 was 7.58 µM.

For the compound `COC(=O)CCC/C=C(\c1cc(C)c(OC)c(C(=O)OC)c1)c1cc(Cl)ccc1OC`, the IC50 is over 100 µM.

As for `COC(=O)CCC/C=C(/c1cc(C)c2on(C)c(=O)c2c1)c1cc(Cl)ccc1OC`, the half-inhibitory concentration (IC50) is 8.2 µM.

Take `COC(=O)CCC/C=C(\c1cc(F)cc(C(F)(F)F)c1)c1cc(C)c2on(C)c(=O)c2c1`: the concentration for half-maximal inhibition (IC50) was over 100 µM.

Consider `COC(=O)CCC/C=C(\c1cccc(C#N)c1)c1cc(C)c(OC)c(C(=O)OC)c1`, for which the IC50 came out at 0.84 µM.

Turning to `COC(=O)CCC/C=C(\c1cccc(C#N)c1)c1cc(C)c2onc(OC)c2c1`, the IC50 came out at 5.7 µM.

Turning to `COC(=O)c1cc(/C(=C\CCN2CCOC2=O)c2cc(F)cc(C(F)(F)F)c2)cc(C)c1OC`, the IC50 came out at 15.7 µM.

The test system of another data set is MT4. Kind of data set: Cytotoxic concentration against mock infected in MT-4 cells. Format: functional. The following applies: Homo sapiens. The essentials: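 Uninfected (mock-infected) MT-4 cells, run alongside the MTT antiviral assay. Triplicate tests.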
As to `COC(=O)CCC/C=C(/c1cc(Cl)c(OC)c(C(=O)OC)c1)c1cc(Cl)ccc1OC`, it took 5.41 µM to reach half-maximal cytotoxicity (CC50).

`COC(=O)CCC/C=C(/c1cc(C)c(OC)c(C(=O)OC)c1)c1cc(Cl)ccc1OC` returned a half-maximal cytotoxic concentration (CC50) of 13.8 µM.

`COC(=O)CCC/C=C(/c1cc(F)cc(C(F)(F)F)c1)c1cc(C)c(OC)c(C(=O)OC)c1`: the cytotoxic concentration (CC50) turned out to be 113 µM.

`COC(=O)CCC/C=C(\c1cccc(C#N)c1)c1cc(Cl)ccc1OC` gave a 50% cytotoxic concentration (CC50) of at least 45.2 µM.

`COC(=O)CCC/C=C(\c1cc(C)c(OC)c(C(=O)OC)c1)c1cc(Cl)ccc1OC` returned a CC50 of 18.8 µM.

The compound `COC(=O)CCC/C=C(/c1cc(C)c2on(C)c(=O)c2c1)c1cc(Cl)ccc1OC` yielded a CC50 of over 28.8 µM.

Compound `COC(=O)CCC/C=C(\c1cc(F)cc(C(F)(F)F)c1)c1cc(C)c2on(C)c(=O)c2c1` yielded a CC50 of 39.8 µM.

As to `COC(=O)CCC/C=C(\c1cccc(C#N)c1)c1cc(C)c(OC)c(C(=O)OC)c1`, the 50% cytotoxic concentration (CC50) was 153 µM.

Consider `COC(=O)CCC/C=C(\c1cccc(C#N)c1)c1cc(C)c2onc(OC)c2c1`, for which half-maximal cytotoxicity (CC50) was put at 4.69 µM.

The compound `COC(=O)c1cc(/C(=C\CCN2CCOC2=O)c2cc(F)cc(C(F)(F)F)c2)cc(C)c1OC` yielded a CC50 of 24.7 µM.

The test system of the next data set is CEM-SS. Kind of data set: Cytotoxic concentration against mock infected in CEM-SS cells. Format: functional. The settings on record: Homo sapiens. A digest of the protocol:
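Mock-infected CEM-SS cells, tested alongside the HIV-1 RF cytoprotection (MTS) assay. Data come from triplicate tests.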
`COC(=O)CCC/C=C(/c1cc(Cl)c(OC)c(C(=O)OC)c1)c1cc(Cl)ccc1OC` displayed a 50% cytotoxic concentration (CC50) of 9.3 µM.

Take `COC(=O)CCC/C=C(/c1cc(C)c(OC)c(C(=O)OC)c1)c1cc(Cl)ccc1OC`: the CC50 came out at 15.5 µM.

Consider `COC(=O)CCC/C=C(/c1cc(F)cc(C(F)(F)F)c1)c1cc(C)c(OC)c(C(=O)OC)c1`, for which the midpoint of cytotoxicity, the CC50, lay at 12 µM.

Compound `COC(=O)CCC/C=C(\c1cccc(C#N)c1)c1cc(Cl)ccc1OC` returned a CC50 of 16.3 µM.

For the compound `COC(=O)CCC/C=C(\c1cc(C)c(OC)c(C(=O)OC)c1)c1cc(Cl)ccc1OC`, the CC50 stood at 8.3 µM.

Consider `COC(=O)CCC/C=C(/c1cc(C)c2on(C)c(=O)c2c1)c1cc(Cl)ccc1OC`, for which the CC50 was 13 µM.

As to `COC(=O)CCC/C=C(\c1cc(F)cc(C(F)(F)F)c1)c1cc(C)c2on(C)c(=O)c2c1`, the half-maximal cytotoxic concentration (CC50) was 16.8 µM.

`COC(=O)CCC/C=C(\c1cccc(C#N)c1)c1cc(C)c(OC)c(C(=O)OC)c1` displayed a 50% cytotoxic concentration (CC50) of 23.3 µM.

For the compound `COC(=O)CCC/C=C(\c1cccc(C#N)c1)c1cc(C)c2onc(OC)c2c1`, the 50% cytotoxic concentration (CC50) was 0.8 µM.

Turning to `COC(=O)c1cc(/C(=C\CCN2CCOC2=O)c2cc(F)cc(C(F)(F)F)c2)cc(C)c1OC`, the midpoint of cytotoxicity, the CC50, lay at 15 µM.

For the next data set, the system named is Human immunodeficiency virus 2. Kind of data set: In vitro anti-HIV activity against HIV-2ROD infected in MT-4 cells using MTT assay. The following applies: Human immunodeficiency virus 2, MT4. It is filed as functional, organism-based. A digest of the protocol: (§1)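 MT-4 cells infected with HIV-1 strain IIIB or HIV-2 strain ROD. Protection from viral cytopathicity was read by MTT. Triplicate tests.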
Background: Formazan colour is commonly taken as a measure of viable cells.
In turn, `COC(=O)CCC/C=C(/c1cc(Cl)c(OC)c(C(=O)OC)c1)c1cc(Cl)ccc1OC` yielded a concentration for a half-maximal effect (EC50) of over 5.41 µM.

With `COC(=O)CCC/C=C(/c1cc(C)c(OC)c(C(=O)OC)c1)c1cc(Cl)ccc1OC`, the concentration for a half-maximal effect (EC50) is over 13.8 µM.

`COC(=O)CCC/C=C(/c1cc(F)cc(C(F)(F)F)c1)c1cc(C)c(OC)c(C(=O)OC)c1` returned a concentration giving a half-maximal response (EC50) of 10.6 µM.

In the case of `COC(=O)CCC/C=C(\c1cccc(C#N)c1)c1cc(Cl)ccc1OC`, the concentration giving a half-maximal response (EC50) is over 67.6 µM.

`COC(=O)CCC/C=C(\c1cc(C)c(OC)c(C(=O)OC)c1)c1cc(Cl)ccc1OC` displayed an EC50 of over 14.5 µM.

`COC(=O)CCC/C=C(/c1cc(C)c2on(C)c(=O)c2c1)c1cc(Cl)ccc1OC` had an EC50 of over 28.8 µM.

In the case of `COC(=O)CCC/C=C(\c1cc(F)cc(C(F)(F)F)c1)c1cc(C)c2on(C)c(=O)c2c1`, the EC50 is over 43.2 µM.

Consider `COC(=O)CCC/C=C(\c1cccc(C#N)c1)c1cc(C)c(OC)c(C(=O)OC)c1`, for which the half-maximal effective concentration (EC50) was over 169 µM.

Compound `COC(=O)CCC/C=C(\c1cccc(C#N)c1)c1cc(C)c2onc(OC)c2c1` yielded an EC50 of over 5.63 µM.

For the compound `COC(=O)c1cc(/C(=C\CCN2CCOC2=O)c2cc(F)cc(C(F)(F)F)c2)cc(C)c1OC`, the EC50 is over 22.6 µM.

The next data set has as its system Human immunodeficiency virus 1. Kind of data set: In vitro anti-HIV activity against HIV-1 IIIB infected in MT-4 cells using MTT assay. Format: functional, organism-based. The following applies: Human immunodeficiency virus 1, MT4. A digest of the protocol:
as §1
`COC(=O)CCC/C=C(/c1cc(Cl)c(OC)c(C(=O)OC)c1)c1cc(Cl)ccc1OC` came in with a half-maximal effective concentration (EC50) of over 5.41 µM.

The compound `COC(=O)CCC/C=C(/c1cc(C)c(OC)c(C(=O)OC)c1)c1cc(Cl)ccc1OC` registered an EC50 of over 13.8 µM.

As for `COC(=O)CCC/C=C(/c1cc(F)cc(C(F)(F)F)c1)c1cc(C)c(OC)c(C(=O)OC)c1`, the half-maximal effective concentration (EC50) is 2.54 µM.

As for `COC(=O)CCC/C=C(\c1cccc(C#N)c1)c1cc(Cl)ccc1OC`, a half-maximal response (EC50) required 9.11 µM.

In turn, `COC(=O)CCC/C=C(\c1cc(C)c(OC)c(C(=O)OC)c1)c1cc(Cl)ccc1OC` displayed a half-maximal effective concentration (EC50) of over 18.8 µM.

`COC(=O)CCC/C=C(/c1cc(C)c2on(C)c(=O)c2c1)c1cc(Cl)ccc1OC` displayed an EC50 of over 28.8 µM.

For `COC(=O)CCC/C=C(\c1cc(F)cc(C(F)(F)F)c1)c1cc(C)c2on(C)c(=O)c2c1`, the 50% effective concentration (EC50) was over 35.7 µM.

As for `COC(=O)CCC/C=C(\c1cccc(C#N)c1)c1cc(C)c(OC)c(C(=O)OC)c1`, a half-maximal response (EC50) required 12.8 µM.

As to `COC(=O)CCC/C=C(\c1cccc(C#N)c1)c1cc(C)c2onc(OC)c2c1`, the EC50 is over 2.05 µM.

In turn, `COC(=O)c1cc(/C(=C\CCN2CCOC2=O)c2cc(F)cc(C(F)(F)F)c2)cc(C)c1OC` registered a concentration for a half-maximal effect (EC50) of 9.6 µM.

The test system of a further data set is Human immunodeficiency virus 1. Kind of data set: In vitro anti-HIV activity against HIV-1RF infected in CEM-SS cells using MTS cytoprotection assay. The following applies: Human immunodeficiency virus 1, CEM-SS. Format: functional, organism-based.
`COC(=O)CCC/C=C(/c1cc(Cl)c(OC)c(C(=O)OC)c1)c1cc(Cl)ccc1OC` showed a concentration giving a half-maximal response (EC50) of over 100 µM.

Take `COC(=O)CCC/C=C(/c1cc(C)c(OC)c(C(=O)OC)c1)c1cc(Cl)ccc1OC`: the EC50 was over 100 µM.

In the case of `COC(=O)CCC/C=C(/c1cc(F)cc(C(F)(F)F)c1)c1cc(C)c(OC)c(C(=O)OC)c1`, a half-maximal effect (EC50) was put at 7.3 µM.

Take `COC(=O)CCC/C=C(\c1cccc(C#N)c1)c1cc(Cl)ccc1OC`: a half-maximal response (EC50) required 7 µM.

In the case of `COC(=O)CCC/C=C(\c1cc(C)c(OC)c(C(=O)OC)c1)c1cc(Cl)ccc1OC`, the half-maximal effective concentration (EC50) was over 100 µM.

`COC(=O)CCC/C=C(/c1cc(C)c2on(C)c(=O)c2c1)c1cc(Cl)ccc1OC`: the EC50 was over 100 µM.

As for `COC(=O)CCC/C=C(\c1cc(F)cc(C(F)(F)F)c1)c1cc(C)c2on(C)c(=O)c2c1`, the concentration giving a half-maximal response (EC50) is over 100 µM.

The compound `COC(=O)CCC/C=C(\c1cccc(C#N)c1)c1cc(C)c(OC)c(C(=O)OC)c1` came in with an EC50 of over 100 µM.

Turning to `COC(=O)CCC/C=C(\c1cccc(C#N)c1)c1cc(C)c2onc(OC)c2c1`, the EC50 was over 100 µM.

With `COC(=O)c1cc(/C(=C\CCN2CCOC2=O)c2cc(F)cc(C(F)(F)F)c2)cc(C)c1OC`, the concentration for a half-maximal effect (EC50) worked out at 8.3 µM.

What is called half-life is the time in which the quantity being followed falls by half. Low values mean rapid decline, high ones slow decline. For orientation: IC50 means the concentration that gives 50% inhibition. A word on the CC50: it is the concentration that lowers cell viability or growth by half. Read a high CC50 as lower toxicity to the cells. For orientation: EC50 means the concentration that produces a half-maximal response. A high value points to lower potency in that assay.
